Active and inactive are the calls of the source. The calls are words filed in the database; no cut-off is given here.
How the values were obtained:
Plasmodium falciparum [1] = test: Antimalarial activity against Plasmodium falciparum W2 by parasite lactate dehydrogenase assay; format: functional, organism-based
Plasmodium falciparum [2] = test: Antimalarial activity against Plasmodium falciparum D10 by parasite lactate dehydrogenase assay; format: functional, organism-based
Plasmodium berghei [3] = test: (§1) Antimalarial activity against liver stage Plasmodium berghei PbmCherryhsp70 sporozoites infected in human HepG2 cells assessed as reduction in parasite number at 8 uM incubated for 24 hrs followed by removal of media and supplemented with fresh media and further incubated for 24 hrs by phase contrast microscopic analysis relative to control; format: functional
How it was run: (§2)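 HepG2 cells (60000/well, seeded day before) infected 2 h with 20'000 PbmCherry_hsp70 sporozoites from An. stephensi salivary glands, then detached, pooled and treated from 2 hpi at graded concentrations with DMSO control. Medium changed 24 hpi; fixed 4% PFA at 48 hpi. Parasite number and size from mCherry signal by automated microscopy; 6 replicates; host growth checked by phase contrast; one-way ANOVA with Dunnett.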

Plasmodium berghei [4] = test: as §1, with “size” for “number”, “2” for “8”, “analysis” for “analysis relative to control”; format: functional, organism-based; how it was run: as §2
[5] = molecular target: T1, Chloroquine resistance transporter (Plasmodium falciparum) (UniProt Q9N623); test: Inhibition of Plasmodium falciparum Dd2 CRT expressed in Xenopus laevis oocyte assessed as inhibition of [3H]-CQ transport at 100 uM incubated for 1.5 hrs by microbeta scintillation counting method; format: cell-based
T1 sequence (whole entry): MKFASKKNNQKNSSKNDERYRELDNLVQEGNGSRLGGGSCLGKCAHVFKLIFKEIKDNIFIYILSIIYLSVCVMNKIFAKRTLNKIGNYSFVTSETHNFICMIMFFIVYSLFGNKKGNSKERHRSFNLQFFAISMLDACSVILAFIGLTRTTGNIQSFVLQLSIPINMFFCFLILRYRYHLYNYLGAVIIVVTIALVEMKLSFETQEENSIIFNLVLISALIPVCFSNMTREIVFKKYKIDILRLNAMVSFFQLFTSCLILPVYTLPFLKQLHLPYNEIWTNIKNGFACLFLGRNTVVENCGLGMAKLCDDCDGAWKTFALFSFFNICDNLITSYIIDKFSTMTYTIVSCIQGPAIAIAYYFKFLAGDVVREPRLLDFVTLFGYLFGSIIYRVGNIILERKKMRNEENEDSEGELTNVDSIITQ
How it was run: (§3)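 Xenopus oocytes expressing PfCRT Dd2 and non-expressing oocytes, stored at 16–18 °C in OR2+ buffer (pH 7.8), assayed 3-4 days post-injection. [3H]CQ (0.25 µM) influx measured over 1.5 h at 27.5 °C in pH 5.5 medium (96 mM NaCl, 10 mM MES/Tris) with 15 µM unlabeled CQ, scintillation counting. PfCRT-mediated transport = uptake in expressing minus non-expressing oocytes.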

[6] = molecular target: T2, Chloroquine resistance transporter (Plasmodium falciparum, UniProt Q9N623); test: Inhibition of Plasmodium falciparum Dd2 CRT expressed in Xenopus laevis oocyte assessed as inhibition of [3H]-CQ transport incubated for 1.5 hrs by microbeta scintillation counting method; format: cell-based; how it was run: as §3
T2 sequence (Q9N623 whole entry): T1 sequence (whole entry)

[7] = Cytotoxicity against mouse NIH/3T3 cells assessed as reduction in cell viability incubated for 24 hrs by neutral red dye uptake assay; format: cell-based, NIH3T3
How it was run: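 NIH3T3 cells, 5 × 10^4/well, cultured 24 h at 37 °C, 5% CO2, then exposed 24 h to compounds in DMSO at 8–160 µM; medium alone as negative control. Viability by Neutral Red uptake (3 h at 37 °C), dye extracted in acetic acid/ethanol, absorbance 540 nm. Three experiments, six replicates per concentration.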

Plasmodium berghei [8] = test: Antimalarial activity against in Plasmodium berghei ANKA strain GFP-con infected in Balb/c mouse assessed as blocked of transmission activity to Anopheles stephensi by measuring reduction in […] in mosquito at 10 micromol/kg, ip treated first dose 3 days post infection and female mosquitos feed blood meal on day 4 after 1.5 hrs of dosing by direct exposure and measured on day 8 by fluorescence microscopic analysis (reference value: 357); format: functional; settings: dose 10 µmol/kg; time 3 day
How it was run: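 P. berghei ANKA GFP-con, i.p. 10^7 infected RBC into 8–10-week BALB/c mice; on day 3 mice with ~5% parasitemia and gametocytes randomised, 3 per group. Dosed i.p. 10 µmol/kg on afternoon of day 3 and again day 4, 1.5 h before 1 h feed by ~150 female An. stephensi. Day 8: fluorescent midgut oocysts counted in 20–30 mosquitoes; triplicate cages; PBS control; two-tailed t-test.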

SMILES	IC50 (Plasmodium falciparum [1]) [nM]	IC50 (Plasmodium falciparum [2]) [nM]	inhibition at 8 µM (Plasmodium berghei [3]) [%]	inhibition (Plasmodium berghei [4])	inhibition [5]	IC50 [6] [nM]	CC50 at 24 h [7] [nM]	Activity (Plasmodium berghei [8])
COc1cc(NC(C)CCCN)c2ncccc2c1 (centres undefined) [PRIMAQUINE]	4400	5700	50	Active	–	–	–	–
OC(c1ccc(Cl)cc1)(c1ccc(CN2CCNCC2)cc1)c1ccnc2cc(Cl)ccc12 (centres undefined)	2000	2000	–	–	inactive	–	–	–
COc1cc(NC(c2ccc(CN3CCNCC3)cc2)c2cccc(Cl)c2)n2nc(C)nc2n1 (centres undefined)	920	3700	–	–	98%	12500	< 3500	–
Clc1ccc(C(c2ccc(CN3CCNCC3)cc2)c2ccnc3cc(Cl)ccc23)cc1 (centres undefined)	2700	3700	–	–	inactive	–	–	–
COc1cc(NC(c2ccc(CN3CCCC3)cc2)c2cccc(Cl)c2)c2ncccc2c1 (centres undefined)	3700	4500	–	–	65%	55000	28000	491
O=C(c1ccc(Cl)cc1)c1ccc(CN2CCNCC2)cc1	8600	> 15000	–	–	22%	–	–	–
Clc1ccc2c(NC(c3ccc(CN4CCNCC4)cc3)c3cccc(OCCOc4cccc(C(Nc5ccnc6cc(Cl)ccc56)c5ccc(CN6CCNCC6)cc5)c4)c3)ccnc2c1 (centres undefined)	–	–	–	–	Active	–	–	–
OC(c1ccc(Cl)cc1)c1ccc(CN2CCNCC2)cc1 (centres undefined)	11000	> 15000	–	–	22%	–	–	–
Clc1ccc(C(Nc2ccnc3cc(Cl)ccc23)c2ccc(CN3CCN(Cc4ccc(C(Nc5ccnc6cc(Cl)ccc56)c5cccc(Cl)c5)cc4)CC3)cc2)cc1 (centres undefined)	460	595	–	–	Active	15600	–	–
OC(c1ccc(Cl)cc1)c1ccc(CCN2CCCC2)cc1 (centres undefined)	> 15000	> 15000	–	–	22%	–	–	–
Clc1ccc(C(Nc2ccnc3cc(Cl)ccc23)c2ccc(CCN3CCCC3)cc2)cc1 (centres undefined)	27	19	–	–	inactive	–	–	–
COc1cc(NC(c2ccc(CN3CCNCC3)cc2)c2cccc(Cl)c2)c2ncccc2c1 (centres undefined)	2300	2800	–	–	65%	64000	19000	454
Oc1cccc(C(Nc2ccnc3cc(Cl)ccc23)c2ccc(CN3CCNCC3)cc2)c1 (centres undefined)	475	179	–	–	inactive	–	–	–
Clc1cccc(C(Nc2ccnc3cc(Cl)ccc23)c2ccc(CN3CCCCC3)cc2)c1 (centres undefined)	88	84	–	–	inactive	–	–	–
COc1cccc(C(Nc2ccnc3cc(Cl)ccc23)c2ccc(CN3CCNCC3)cc2)c1 (centres undefined)	75	40	–	–	Active	–	–	–
Clc1cccc(C(Nc2ccnc3cc(Cl)ccc23)c2ccc(CCN3CCCC3)cc2)c1 (centres undefined)	22	23	–	–	inactive	–	–	–
Clc1ccc(C(Nc2ccnc3cc(Cl)ccc23)c2ccc(CN3CCCCC3)cc2)cc1 (centres undefined)	69	65	–	–	inactive	–	–	–
